IDE cell activ – activators of human insulin-degrading enzyme in cells; activation, % at 5.96 µM; HEK cells, FAbeta-B cleavage, fluorescence polarization; 0% vehicle, 100% cell-free pure enzyme wells; actives 0.073% (n = 340,000); P14735;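 active means activation above the mean of all tested compounds plus 3 SD, set per screening campaign, cut at about 17% in these data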
TPT1 inh – inhibitors of Candida albicans tRNA 2'-phosphotransferase TPT1; AID 1962; inhibition, % at 5 µM; actives 0.81% (n = 300,000); recombinant caTPT1, FP RNA substrate dephosphorylation;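 active means inhibition above the mean of all tested compounds plus 3 SD, set per screening campaign, cut at about 24% in these data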;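 further: plate controls were DMSO alone for no effect and ferristatin control at 100 nM for full effect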
procasp3 activ – procaspase-3 (human) activation | P42574 | recombinant procaspase-3 D3A, Ac-DEVD-pNA absorbance 405 nm | activation, % at 8.5 µM | actives 0.11% (n = 330,000) | AID 463141;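 active means activation above the mean of all tested compounds plus 3 SD, cut at about 21% in these data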;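 further: 0% = DMSO alone and 100% = DMSO wells spiked with extra 5 µM PC-3 D3A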
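Assay system – Procaspase-3 D3A mutant, all three cleavage aspartates alanine · Controls – DMSO-only low control, 5 µM PC-3 D3A high control · Schedule – 1 h compound preincubation, 2 h substrate hydrolysis at 25 °C · Signal – 405 nm absorbance of p-nitroaniline, reads at 0 and 120 min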
proCasp7 act – counter-screen for procaspase-3 activators: activators of human procaspase-7; actives 0.093% (n = 330,000); P55210; activation, % at 8.5 µM; recombinant procaspase-7, Ac-DEVD-pNA absorbance 405 nm; D23A/D198A/D206A triple mutant, cannot self-cleave; scale: DMSO 0, 5 µM enzyme 100; AID 463210;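 active means percent activation above the screen-wide mean plus 3 SD, cut at about 25% in these data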
Target sequence (P55210 whole entry D23A/D198A/D206A): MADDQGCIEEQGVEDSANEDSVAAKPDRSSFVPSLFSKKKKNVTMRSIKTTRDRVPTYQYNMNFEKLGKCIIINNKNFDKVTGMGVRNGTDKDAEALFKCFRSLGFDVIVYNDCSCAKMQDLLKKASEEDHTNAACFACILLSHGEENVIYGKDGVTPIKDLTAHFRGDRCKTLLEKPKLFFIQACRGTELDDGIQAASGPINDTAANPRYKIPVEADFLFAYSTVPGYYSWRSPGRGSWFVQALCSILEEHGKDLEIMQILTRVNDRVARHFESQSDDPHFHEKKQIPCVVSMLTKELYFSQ
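signal = Epi-absorbance of released pNA at 405 nm, two timepoints | assay system = Uncleavable procaspase-7 mutant enzyme | reagent = Ac-DEVD-pNA substrate, 400 µM as added | times = 1 h enzyme–compound preincubation and 2 h substrate reaction, both 25 °C | benchmarks = low DMSO alone, high DMSO plus 5 µM PC-7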
IDE cell inh – cellular human IDE inhibition; P14735; HEK cells, FAbetaB cleavage, fluorescence polarization; inhibition, % at 5.59 µM; actives 0.41% (n = 320,000);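 active means percent inhibition above the average of all tested compounds plus 3 SD, set per screening campaign, cut at about 16% in these data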;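 further: IDE supplied by intact live HEK cells; FP after avidin binding of uncleaved biotin substrate so inhibition keeps polarization high; 0% = DMSO wells and 100% = 60 µM reference IDE inhibitor Ii1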
caTPT1 confirm – TPT1 (C. albicans) inhibition, confirmation; inhibition, % at 5 µM; actives 74% (n = 2,400); shares compounds with TPT1 inh; recombinant caTPT1, fluorescence polarization, RNase T1 coupled; AID 2149;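 active means inhibition above the primary screen limit, the mean inhibition of all tested compounds plus 3 SD, cut at about 25% in these data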
RNase T1 inh – blocks Aspergillus oryzae RNase T1, a TPT1 counter-screen; shares compounds with TPT1 inh; RNase T1 cleavage, fluorescence polarization, 1536-well; inhibition, % at 5 µM; actives 83% (n = 2,400);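 active means inhibition above the solvent-only control well mean plus 3 SD, limit set per screening run, cut at about 23% in these data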;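 further: plate controls were DMSO wells with enzyme for no effect and wells without RNase T1 for full effect; inhibitors block cleavage so intact labeled substrate keeps polarization high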
Target sequence (P00651 whole entry, looked up): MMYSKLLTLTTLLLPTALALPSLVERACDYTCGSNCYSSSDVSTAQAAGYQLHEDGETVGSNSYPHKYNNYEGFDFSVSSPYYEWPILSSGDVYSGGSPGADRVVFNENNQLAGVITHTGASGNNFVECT
* = called active by the depositor. Hits are enriched below; roughly 1.2% of the tested compounds scored in any of these assays.

How did Cc1ccc(C)c(Cn2c(C(=O)O)c(C=O)c3ccccc32)c1 do in these assays?
IDE cell activ: 1; TPT1 inh: 124*; procasp3 activ: 3; proCasp7 act: -7; IDE cell inh: 9; caTPT1 confirm: 143*; RNase T1 inh: 137*

How did Cc1cccc(N2C(=O)NC(=O)/C(=C/c3ccc([N+](=O)[O-])o3)C2=O)c1 do in these assays?
TPT1 inh: 28*; procasp3 activ: -14; proCasp7 act: -7; IDE cell inh: 2; caTPT1 confirm: 17; RNase T1 inh: 18

Results for CN1C2CCC1CC(OC(=O)c1cc(Cl)cc(Cl)c1)C2 (stereo not given) ?
IDE cell activ: -1; TPT1 inh: 0; procasp3 activ: 7; proCasp7 act: -3; IDE cell inh: 11

Results for COc1cc(N2CCOCC2)ccc1/C=C1\C(=O)NC(=O)N(Cc2ccc3c(c2)OCO3)C1=O ?
IDE cell activ: 3; TPT1 inh: 27*; procasp3 activ: -2; proCasp7 act: -13; IDE cell inh: 7; caTPT1 confirm: 46*; RNase T1 inh: 65*

How did CN(C)C1C(=O)C(C(N)=O)=C(O)C2(O)C(=O)C3=C(O)c4c(O)cccc4C(C)(O)C3C(O)C12 (stereo not given) do in these assays?
IDE cell activ: 5; TPT1 inh: 16; procasp3 activ: -8; proCasp7 act: -15; IDE cell inh: 0

How did CCOc1ccccc1-n1c(O)c(C=NCCCn2ccnc2)c(=O)[nH]c1=O do in these assays?
IDE cell activ: 6; TPT1 inh: -3; procasp3 activ: 5; proCasp7 act: 10; IDE cell inh: 8

What do the screens show for `CCOC(=O)C(C)(CC)NC(=O)CSP(=S)(OCC)OCC` (stereo not given)?
IDE cell activ: 1; TPT1 inh: -3; procasp3 activ: -12; proCasp7 act: 4; IDE cell inh: -1

How did COc1ccc(N2C(=O)/C(=C/c3ccc(C)o3)C(=O)NC2=S)cc1 do in these assays?
IDE cell activ: -2

Results for CC(C)CNC(=O)c1c(N)n(Cc2ccco2)c2nc3ccccc3nc12 ?
IDE cell activ: 0; TPT1 inh: 28*; procasp3 activ: 8; proCasp7 act: -12; IDE cell inh: 12; caTPT1 confirm: 16; RNase T1 inh: 23*

How did CCOC(=O)COc1ccc2c(c1)c(C(C)=O)c(C)n2Cc1ccccc1 do in these assays?
IDE cell activ: 8; TPT1 inh: 4; procasp3 activ: -5; proCasp7 act: 8; IDE cell inh: 2

What do the screens show for `CC(C)=CCN1CC[C@@]2(C)c3cc(O)ccc3C[C@@H]1C2C` (stereo not given in full)?
IDE cell activ: 4; procasp3 activ: 5; proCasp7 act: -9; IDE cell inh: -1

Results for O=c1c2ccccc2nc(/C=C/c2ccccc2O)n1-c1ccccc1O ?
IDE cell activ: -8; TPT1 inh: 25*; procasp3 activ: 3; proCasp7 act: -1; IDE cell inh: 13; caTPT1 confirm: 37*; RNase T1 inh: 48*

What do the screens show for `CCCNC(=O)c1c(N)n(Cc2ccco2)c2nc3ccccc3nc12`?
TPT1 inh: 15; procasp3 activ: 1; proCasp7 act: -9; IDE cell inh: 10

What do the screens show for `COc1ccc2[nH]c3c(c2c1)CCN=C3C`?
IDE cell activ: -2; TPT1 inh: 33*; procasp3 activ: 3; proCasp7 act: -9; IDE cell inh: 2; caTPT1 confirm: 13; RNase T1 inh: 18

Results for COCCNC(=O)N1[C@H]2CC[C@@H]1C(C(=O)OC)=C(c1ccc(-c3ccccc3)c(F)c1)C2 ?
IDE cell activ: -3; procasp3 activ: 2; proCasp7 act: 8; IDE cell inh: 0

Screening results: PubChem BioAssay, The Scripps Research Institute Molecular Screening Center
